Measurements published in ChEMBL document CHEMBL4425135, “Novel C-Ring-Hydroxy-Substituted Controlled Deactivation Cannabinergic Analogues” (J Med Chem, 2016).
pEC50, pKi: −log10 of the molar value. Active and inactive are the calls of the source. The calls are words filed in the database; no cut-off is given here.

How the values were obtained:
[1] = target: T1, Cannabinoid receptor 2 (Mus musculus, UniProt P47936); experiment: Displacement of [3H]CP55940 from mouse CB2 receptor expressed in HEK293 cell membranes by scintillation counting method
Outline: (§1)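 Competition binding against [3H]CP-55,940 using rat brain membranes (CB1) or membranes of HEK293 cells expressing mouse or human CB2. IC50 from nonlinear regression, converted to Ki. Each experiment run in triplicate; Ki is the mean of three independent experiments.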

[2] = target: T2, Cannabinoid receptor 1 (Rattus norvegicus, UniProt P20272); experiment: Displacement of [3H]CP55940 from CB1 receptor in rat brain membranes by scintillation counting method; assay type: cell membranes; outline: as §1
[3] = test system: Squirrel monkey; experiment: Induction of CB1-related discriminative stimulus effect in squirrel monkey at 0.001 mg/kg, im after 1 hr; assay type: functional, organism-based; settings: Saimiri sciureus
Outline: (§2)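 Squirrel monkeys trained on two levers to discriminate 0.01 mg/kg im CB1 agonist from vehicle. After im test dosing, sequential sessions began at 15, 30, 60, 120, 240, 480 and 960 min, with some groups also tested at 36 and 48 h. Measured percent responding on the agonist lever (≥90% counted as full substitution) and overall response rate.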

[4] = test system: Rattus norvegicus; experiment: Hypothermic activity in Sprague-Dawley rat assessed as decrease in rectal body temperature at 0.1 mg/kg, sc measured over 6 hrs; assay type: functional
Outline: (§3)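 Female Sprague-Dawley rats, 250–350 g, n = 6/group, retested with ≥5 days between sessions. Dosed sc (1.0 mL/kg) in 20% ethanol/20% alkamuls/60% saline diluted with saline. Rectal thermistor at 6 cm depth. Two baselines 15 min apart, then readings every 30 min for 3 h and hourly to 6 h. Change taken from mean baseline.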

[5] = test system: Mus musculus; experiment: Analgesic activity in CD1 mouse assessed as increase in tail flick latency at 1 mg/kg, ip measured at 20 mins relative to control; assay type: functional
Outline: (§4)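 Male CD-1 mice, 30–35 g, n = 6, each used once, habituated over three mock sessions at 38 °C. Tail-flick latency in a 52 °C water bath at baseline, then 20, 60, 180 and 360 min after ip dosing (10 mL/kg). Vehicle 2% DMSO/4% Tween-80/4% propylene glycol with saline, freshly prepared. Scored as %MPE.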

[6] = test system: Rattus norvegicus; experiment: Hypothermic activity in Sprague-Dawley rat assessed as time required for decrease in rectal body temperature at 0.01 to 1 mg/kg, sc; assay type: functional; outline: as §3
[7] = target: Cannabinoid receptor 1 (Rattus norvegicus) (UniProt P20272); experiment: Agonist activity at rat CB1 receptor expressed in HEK293 cells assessed as decrease in forskolin-stimulated cAMP levels at 500 nM after 30 mins relative to CP-55940; assay type: functional, cell-based
[8] = test system: Mus musculus; experiment: Analgesic activity in CD1 mouse assessed as increase in tail flick latency at 1 mg/kg, ip measured at 360 mins relative to control; assay type: functional; outline: as §4
[9] = Half life in mouse plasma assessed as esterase-mediated compound hydrolysis at 200 uM by HPLC method; assay type: ADME, cell-free
Outline: (§5)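 Compound diluted to 200 μM in mouse or rat plasma and shaken at 37 °C, 100 rpm. Samples taken at timed points, diluted 1:4 in acetonitrile and centrifuged. Supernatant analysed by reversed-phase C18 HPLC, acetonitrile/acidified water gradient, UV detection. 4-Nitrophenyl butyrate run as control in each experiment. Half-life from exponential decay fit.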

[10] = test system: Squirrel monkey; experiment: Induction of CB1-related discriminative stimulus effect in squirrel monkey at 0.001 mg/kg, im after 4 to 16 hrs; assay type: functional, organism-based; settings: Saimiri sciureus; outline: as §2
[11] = test system: Mus musculus; experiment: Analgesic activity in CD1 mouse assessed as increase in tail flick latency at 1 mg/kg, ip measured at 60 mins relative to control; assay type: functional; outline: as §4
[12] = target: T3, Cannabinoid receptor 2 (Homo sapiens, UniProt P34972); experiment: Agonist activity at human CB2 receptor expressed in HEK293 cells assessed as decrease in forskolin-stimulated cAMP levels after 30 mins; assay type: functional, cell-based
Outline: (§6)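 Stably transfected HEK293 cells harvested with Versene, washed in HBSS, resuspended in stimulation buffer. Cells exposed to graded compound concentrations in buffer containing forskolin (2 μM final), 30 min at room temperature. cAMP read by TR-FRET (Eu-cAMP tracer plus ULight anti-cAMP antibody, 60 min room temperature). EC50 from nonlinear regression.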

[13] = test system: Squirrel monkey; experiment: Induction of CB1-related discriminative stimulus effect in squirrel monkey assessed as time required for 50% loss of full effect at 0.001 mg/kg, im; assay type: functional, organism-based; settings: Saimiri sciureus; outline: as §2
[14] = test system: Rattus norvegicus; experiment: Hypothermic activity in Sprague-Dawley rat assessed as decrease in rectal body temperature at 0.1 mg/kg, sc after 6 hrs; assay type: functional, organism-based; outline: as §3
[15] = test system: Rattus norvegicus; experiment: Hypothermic activity in sc dosed Sprague-Dawley rat assessed as decrease in rectal body temperature measured over 6 hrs; assay type: functional; outline: as §3
[16] = target: T3, Cannabinoid receptor 2; experiment: Agonist activity at human CB2 receptor expressed in HEK293 cells assessed as decrease in forskolin-stimulated cAMP levels at 500 nM after 30 mins relative to CP-55940; assay type: functional, cell-based
[17] = test system: Mus musculus; experiment: Analgesic activity in CD1 mouse assessed as increase in tail flick latency at 1 mg/kg, ip measured at 180 mins relative to control; assay type: functional; outline: as §4
[18] = target: T3, Cannabinoid receptor 2; experiment: Displacement of [3H]CP55940 from human CB2 receptor expressed in HEK293 cell membranes by scintillation counting method; outline: as §1
[19] = test system: Squirrel monkey; experiment: Effect on response rate in squirrel monkey at 0.001 mg/kg, im; assay type: functional, organism-based; settings: Saimiri sciureus; outline: as §2
[20] = test system: Rattus norvegicus; experiment: Hypothermic activity in Sprague-Dawley rat assessed as decrease in rectal body temperature at 1 mg/kg, sc measured over 6 hrs; assay type: functional; outline: as §3
[21] = Half life in rat plasma assessed as esterase-mediated compound hydrolysis at 200 uM by HPLC method; assay type: ADME, cell-free; outline: as §5
[22] = target: T2, Cannabinoid receptor 1; experiment: Agonist activity at rat CB1 receptor expressed in HEK293 cells assessed as decrease in forskolin-stimulated cAMP levels after 30 mins; assay type: functional, cell-based; outline: as §6
[23] = test system: Squirrel monkey; experiment: Induction of CB1-related discriminative stimulus effect in squirrel monkey assessed as time required for 50% loss of full effect at 0.003 mg/kg, im; assay type: functional, organism-based; settings: Saimiri sciureus; outline: as §2
[24] = test system: Squirrel monkey; experiment: Induction of CB1-related discriminative stimulus effect in squirrel monkey at 0.003 mg/kg, im measured within 15 mins; assay type: functional, organism-based; settings: Saimiri sciureus; outline: as §2
[25] = test system: Squirrel monkey; experiment: Induction of CB1-related discriminative stimulus effect in squirrel monkey at 0.003 mg/kg, im measured at 36 hrs; assay type: functional, organism-based; settings: Saimiri sciureus; outline: as §2
[26] = test system: Squirrel monkey; experiment: Induction of CB1-related discriminative stimulus effect in squirrel monkey at 0.003 mg/kg, im measured after 24 hrs; assay type: functional, organism-based; settings: Saimiri sciureus
[27] = target: T1, Cannabinoid receptor 2; experiment: Binding affinity to mouse CB2 receptor; outline: as §1
[28] = test system: Squirrel monkey; experiment: Effect on response rate in squirrel monkey at 0.003 mg/kg, im; assay type: functional, organism-based; settings: Saimiri sciureus; outline: as §2
[29] = target: T2, Cannabinoid receptor 1; experiment: Binding affinity to rat CB1 receptor
Outline: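 Competition displacement of [3H]CP-55,940 from rat brain membranes (CB1 source). IC50 from nonlinear regression of competition curves, converted to Ki. Each experiment run in triplicate; Ki is the mean of three independent experiments.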

[30] = test system: Rattus norvegicus; experiment: Hypothermic activity in Sprague-Dawley rat assessed as decrease in rectal body temperature at 3 mg/kg, sc measured over 6 hrs; assay type: functional; outline: as §3
[31] = test system: Rattus norvegicus; experiment: Hypothermic activity in Sprague-Dawley rat assessed as time required for decrease in rectal body temperature at 0.03 to 3 mg/kg, sc; assay type: functional; outline: as §3
[32] = test system: Rattus norvegicus; experiment: Hypothermic activity in Sprague-Dawley rat assessed as time required for decrease in rectal body temperature at 0.1 to 3 mg/kg, sc; assay type: functional; outline: as §3

T1 sequence (P47936 whole entry): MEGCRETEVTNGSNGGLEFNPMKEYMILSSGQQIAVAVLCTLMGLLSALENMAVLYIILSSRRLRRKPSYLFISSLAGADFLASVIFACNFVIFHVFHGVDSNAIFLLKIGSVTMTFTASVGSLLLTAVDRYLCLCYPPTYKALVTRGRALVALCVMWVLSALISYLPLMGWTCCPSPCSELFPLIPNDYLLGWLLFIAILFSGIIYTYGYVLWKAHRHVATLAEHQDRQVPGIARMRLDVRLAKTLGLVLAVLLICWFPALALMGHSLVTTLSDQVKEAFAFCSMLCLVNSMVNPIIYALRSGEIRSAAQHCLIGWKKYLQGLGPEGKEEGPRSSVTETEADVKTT
T2 sequence (P20272 whole entry): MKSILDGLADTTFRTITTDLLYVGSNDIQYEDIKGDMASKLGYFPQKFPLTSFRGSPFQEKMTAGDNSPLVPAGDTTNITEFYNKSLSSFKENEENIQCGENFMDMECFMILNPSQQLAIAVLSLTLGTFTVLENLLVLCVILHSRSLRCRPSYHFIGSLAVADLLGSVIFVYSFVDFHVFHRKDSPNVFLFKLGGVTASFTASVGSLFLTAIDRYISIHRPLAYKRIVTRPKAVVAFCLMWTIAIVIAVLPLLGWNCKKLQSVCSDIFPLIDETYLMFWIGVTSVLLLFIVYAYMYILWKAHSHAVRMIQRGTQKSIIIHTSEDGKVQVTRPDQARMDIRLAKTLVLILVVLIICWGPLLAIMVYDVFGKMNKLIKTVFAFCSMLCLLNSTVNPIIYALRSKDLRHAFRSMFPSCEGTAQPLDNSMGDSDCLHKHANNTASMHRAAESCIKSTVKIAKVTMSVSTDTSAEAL
Chain of Cannabinoid receptor 1 (Rattus norvegicus) (P20272 whole entry): as above
T3 sequence (P34972 whole entry): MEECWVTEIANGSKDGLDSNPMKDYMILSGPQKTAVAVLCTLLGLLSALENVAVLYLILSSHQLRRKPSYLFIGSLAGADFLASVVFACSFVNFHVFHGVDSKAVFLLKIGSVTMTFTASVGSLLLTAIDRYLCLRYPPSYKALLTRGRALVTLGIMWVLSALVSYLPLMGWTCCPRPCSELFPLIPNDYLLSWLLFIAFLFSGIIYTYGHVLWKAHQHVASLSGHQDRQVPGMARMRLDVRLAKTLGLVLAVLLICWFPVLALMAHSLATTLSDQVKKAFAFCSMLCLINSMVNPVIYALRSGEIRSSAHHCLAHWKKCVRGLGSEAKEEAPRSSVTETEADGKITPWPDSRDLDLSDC

CC1(C)Oc2cc(CC(=O)O)cc(O)c2[C@@H]2C[C@H](O)CC[C@H]21
pKi [1]: < 5.00 | pKi [2]: < 5.00

CCCCOC(=O)C(C)(C)c1cc(O)c2c(c1)OC(C)(C)[C@@H]1CC[C@@H](CO)C[C@@H]21
Activity [3]: Active | T [4]: >4 °C | MPE [5]: 94% | Time [6]: 1 to 3 h | Emax [7]: 87% | MPE [8]: 58% | pKi [1]: 10.00 | t1/2 [9]: 3.1 min | Activity [10]: inactive | MPE [11]: 96% | pEC50 [12]: 9.52 | T1/2 [13]: 48 min | Activity [14]: inactive | Activity [15]: Dose-dependent effect | ED50 [15]: 0.04 mg/kg | Emax [16]: 82% | pKi [2]: 8.62 | MPE [17]: 97% | pKi [18]: 8.51 | Activity [19]: inactive | T [20]: 4.7 - 7.2 °C | t1/2 [21]: 39.2 min | pEC50 [22]: 8.60

CC(C)(C(=O)O)c1cc(O)c2c(c1)OC(C)(C)[C@@H]1CC[C@H](O)C[C@@H]21
pKi [1]: < 5.00 | pKi [2]: < 5.00

CC(C)(C(=O)O)c1cc(O)c2c(c1)OC(C)(C)[C@@H]1CC[C@@H](O)C[C@@H]21
pKi [1]: < 5.00 | pKi [2]: < 5.00

CCCCCCC(C)(C)c1cc(O)c2c(c1)OC(C)(C)[C@@H]1CC=C(CO)C[C@@H]21
T1/2 [23]: 1.1 h | Time [6]: 1 to 3 h | Activity [24]: Active | Activity [25]: inactive | Activity [26]: Active | ED50 [15]: 0.04 mg/kg | pKi [27]: 9.70 | Activity [28]: inactive | pKi [29]: 9.15

CCCCOC(=O)C(C)(C)c1cc(O)c2c(c1)OC(C)(C)[C@@H]1CC=C(CO)C[C@@H]21
T [30]: 4.7 - 7.2 °C | T [4]: >4 °C | Emax [7]: 89% | t1/2 [9]: 5 min | pEC50 [12]: 8.24 | Activity [14]: inactive | Activity [15]: Dose-dependent effect | ED50 [15]: 0.04 mg/kg | Emax [16]: 83% | t1/2 [21]: 39.1 min | pEC50 [22]: 8.34 | Time [31]: 1 to 3 h

CCCCOC(=O)C(C)(C)c1cc(O)c2c(c1)OC(C)(C)[C@@H]1CC[C@H](O)C[C@@H]21
t1/2 [9]: 2.8 min | t1/2 [21]: 5.6 min

CCCCOC(=O)Cc1cc(O)c2c(c1)OC(C)(C)[C@@H]1CC[C@@H](O)C[C@@H]21
pKi [1]: 6.50 | pKi [2]: 6.62 | pKi [18]: 6.36

CC(C)(C(=O)O)c1cc(O)c2c(c1)OC(C)(C)[C@@H]1CC=C(CO)C[C@@H]21
pKi [1]: < 5.00 | pKi [2]: < 5.00

CC1(C)Oc2cc(CC(=O)O)cc(O)c2[C@@H]2C[C@@H](O)CC[C@H]21
pKi [1]: < 5.00 | pKi [2]: < 5.00

CCCCOC(=O)Cc1cc(O)c2c(c1)OC(C)(C)[C@@H]1CC[C@H](O)C[C@@H]21
pKi [1]: 6.18 | pKi [2]: 6.12 | pKi [18]: 6.13

CC(C)(C(=O)O)c1cc(O)c2c(c1)OC(C)(C)[C@@H]1CC[C@@H](CO)C[C@@H]21
pKi [1]: < 5.00 | pKi [2]: < 5.00

CCCCOC(=O)C(C)(C)c1cc(O)c2c(c1)OC(C)(C)[C@@H]1CC[C@@H](O)C[C@@H]21
T [30]: 4.7 - 7.2 °C | Time [32]: 1 to 3 h | Emax [7]: 85% | t1/2 [9]: 2.7 min | pEC50 [12]: 8.05 | Activity [15]: Dose-dependent effect | ED50 [15]: 0.74 mg/kg | Emax [16]: 85% | t1/2 [21]: 10.2 min | pEC50 [22]: 8.07
